According to ChEMBL document CHEMBL1129524, “Potent inhibitors of acyl-CoA:cholesterol acyltransferase. 2. Structure-activity relationships of novel N-(2,2-dimethyl-2,3-dihydrobenzofuran-7-yl)amides” (J Med Chem, 1996):

How the values were obtained:
O-acyltransferase = O-acyltransferase (Oryctolagus cuniculus, UniProt G1SFD9); assay: Inhibitory activity against Acyl coenzyme A:cholesterol acyltransferase 1 obtained from rabbit intestine microsomes
Summary of the method: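 Enzyme source was small-intestinal mucosa microsomes from cholesterol-fed rabbits. The substrate was [1-¹⁴C]oleoyl-CoA.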

Rattus norvegicus [1] = assay: Total cholesterol lowering activity tested by administered orally to cholesterol fed rats at dose 0.3(mg/kg) once a day for 3 days; assay type: functional
Summary of the method: (§1)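 Male Wistar rats received the compound orally once daily for 3 days. Each night they ate a diet with 2% cholesterol, 1% cholic acid, 20% casein, 45% sucrose, 12% coconut oil, 4% KC flock, 1% vitamin mix, 7% mineral mix and 8% dried fish powder. Serum total cholesterol was then measured. Activity is the observed reduction as a percentage of the control-minus-normal difference.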

[2] = biological target: Sterol O-acyltransferase 1 (Oryctolagus cuniculus); assay: Inhibitory activity against Acyl coenzyme A:cholesterol acyltransferase 1 obtained from rabbit liver microsomes
Rattus norvegicus [3] = organism: Rattus norvegicus; assay: Inhibitory activity against foam cell formation (acetyl-LDL-induced cholesteryl ester accumulation) in rat peritoneal macrophages; assay type: functional
Summary of the method: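 Peritoneal macrophages were prepared from rats. The IC₅₀ was determined for inhibition of acetyl-human-LDL-induced cellular cholesteryl ester accumulation.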

Rattus norvegicus [4] = assay: Total cholesterol lowering activity tested by administered orally to rats at dose 10(mg/kg) once a day for 3 days; assay type: functional; summary of the method: as §1
Rattus norvegicus [5] = assay: Total cholesterol lowering activity tested by administered orally to rats at dose 1(mg/kg) once a day for 3 days; assay type: functional; summary of the method: as §1
Rattus norvegicus [6] = assay: Total cholesterol lowering activity tested by administered orally to rats at dose 3(mg/kg) once a day for 3 days; assay type: functional; summary of the method: as §1
Rattus norvegicus [7] = assay: Total cholesterol lowering activity tested by administered orally to cholesterol fed rats at dose 3(mg/kg) once a day for 3 days; assay type: functional; summary of the method: as §1

SMILES	IC50 (O-acyltransferase) [nM]	other results
CCCCCCCCCCCCC(C)(C)C(=O)Nc1c(C)cc(C)c2c1OC(C)(C)C2	33	
CCCCCCCCCCC(C)(C)C(=O)Nc1c(OC)ccc2c1OCCC2=O		Change (Rattus norvegicus [1]): -66%; IC50 [2]: 16 nM; IC50 (Rattus norvegicus [3]): 160 nM
Cc1cc(C)c(NC(=O)C(C)(C)CCCCCOc2ccccc2)c2c1CC(C)(C)O2	86	
Cc1cc(C)c(NC(=O)C(C)(C)CCCCCCOCC(C)C)c2c1CC(C)(C)O2		Change (Rattus norvegicus [4]): -62%
CCCCCCCCCCCCCCCC(=O)Nc1cccc2c1OC(C)(C)C2	890	
Cc1cc(C)c(NC(=O)C(C)(C)CCCCOc2ccc(Cl)cc2)c2c1CC(C)(C)O2	330	Change (Rattus norvegicus [4]): -61%
CCCCCCCCCCC(C)(C)C(=O)Nc1c(C)c(N(C)C)c(C)c2c1OC(C)(C)C2		Change (Rattus norvegicus [1]): -71%; Change (Rattus norvegicus [5]): -88%; IC50 (Rattus norvegicus [3]): 30 nM
CCCCCCCCCCC(C)(C)C(=O)Nc1c(C)c([N+](=O)[O-])c(C)c2c1OC(C)(C)C2	36	
Cc1cc(C)c(NC(=O)C(C)(C)CCCCCc2ccccc2)c2c1CC(C)(C)O2	120	Change (Rattus norvegicus [4]): -66%
CCCCCCCCCCC1(C(=O)Nc2c(C)cc(C)c3c2OC(C)(C)C3)CCCC1	170	
CCCCCCCCC(C)(C)C(=O)Nc1c(C)cc(C)c2c1OC(C)(C)C2	140	
CCCCCCCCOc1ccc(C(=O)Nc2c(C)cc(C)c3c2OC(C)(C)C3)cc1	> 200	
CCCCCCCCCCC(C)(C)C(=O)Nc1c(C)c(N)c(C)c2c1OC(C)(C)C2	59	
CCCCCCCCCCC1(C(=O)Nc2cccc3c2OC(C)(C)C3)CCCC1	500	
Cc1cc(C)c(NC(=O)c2ccc(OCCCCCCOc3ccc(Cl)cc3)cc2)c2c1CC(C)(C)O2	> 200	
Cc1cc(C)c(NC(=O)C(C)(C)CCCCCOc2ccc(Cl)cc2)c2c1CC(C)(C)O2	150	Change (Rattus norvegicus [5]): -64%

SMILES	IC50 (O-acyltransferase) [nM]	other results
CCCCCCCCCCOc1ccc(C(=O)Nc2c(C)cc(C)c3c2OC(C)(C)C3)cc1	30	Change (Rattus norvegicus [6]): 0%
Cc1cc(C)c(NC(=O)C(C)(C)CCCCCCc2ccccc2)c2c1CC(C)(C)O2	81	
CCCCCCCCCCC(C)(C)C(=O)Nc1c(C)cc(C)c2c1OC(C)(C)C2		Change (Rattus norvegicus [1]): -44%; Change (Rattus norvegicus [5]): -61%; IC50 (Rattus norvegicus [3]): 650 nM
Cc1ccc(OCCCCCCC(C)(C)C(=O)Nc2c(C)cc(C)c3c2OC(C)(C)C3)cc1	50	
CCCCCCCCCCC1(C(=O)Nc2c(C)ccc3c2OC(C)(C)C3)CCCC1	240	Change (Rattus norvegicus [4]): -52%
CCCCCCCCCCCCOc1ccc(C(=O)Nc2c(C)cc(C)c3c2OC(C)(C)C3)cc1	90	
CCCCCCCCCCCCCCCC(=O)Nc1c(C)cc(C)c2c1OC(C)(C)C2	26	
Cc1cc(C)c(NC(=O)C(C)(C)CCCc2ccc(CC(C)C)cc2)c2c1CC(C)(C)O2	40	Change (Rattus norvegicus [6]): -57%
Cc1cc(C)c(NC(=O)C(C)(C)CCCOc2ccc(Cl)cc2)c2c1CC(C)(C)O2	260	
Cc1cc(C)c(NC(=O)C(C)(C)CCCCOCc2ccccc2)c2c1CC(C)(C)O2		Change (Rattus norvegicus [4]): -50%
Cc1cc(C)c(NC(=O)C(C)(C)CCCCCCN2CCCCC2)c2c1CC(C)(C)O2	> 500	
CCCCCCCCCCC(C)(C)C(=O)Nc1c(OC)cc(OC)cc1OC [CL-976]		Change (Rattus norvegicus [7]): -50%; IC50 (Rattus norvegicus [3]): 3800 nM
Cc1cc(C)c(NC(=O)C(C)(C)CCCCCCOc2ccc(Cl)cc2)c2c1CC(C)(C)O2	76	Change (Rattus norvegicus [1]): -64%; Change (Rattus norvegicus [5]): -75%; IC50 (Rattus norvegicus [3]): 1500 nM
CCCOCCCCCCOc1ccc(C(=O)Nc2c(C)cc(C)c3c2OC(C)(C)C3)cc1	> 200	
Cc1cc(C)c(NC(=O)C(C)(C)CCCCc2ccccc2)c2c1CC(C)(C)O2	210	
